Reference: ChEMBL document CHEMBL4732199, “Potent and orally bioavailable CDK8 inhibitors: Design, synthesis, structure-activity relationship analysis and biological evaluation” (Eur J Med Chem, 2021)
Active and inactive are the calls of the source. No cut-off for these calls is given here.

Key:
CDK8/Cyclin C = CDK8/Cyclin C (Homo sapiens, UniProt P49336); assay: Inhibition of CDK8/cyclin C (unknown origin) using RBER-IRStide as substrate incubated for 60 mins in presence of [gamma33P]ATP by scintillation counting method; assay type: protein-complex assay
MV4-11 = assay: Growth inhibition of human MV4-11 cells after 72 hrs by resazurin staining based assay; assay type: functional
In short: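 MV4-11 leukaemia cells grown in medium with 10% FBS at 37 °C, 5% CO2. Growth was read by a 72-h resazurin viability assay. GI50 was obtained by nonlinear regression and reported as mean ± standard deviation of at least two replicates.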

[1] = target: CDK18/Cyclin Y (Homo sapiens) (UniProt Q07002+Q8ND76); assay: Inhibition of CDK18/Cyclin Y (unknown origin) at 1 uM; assay type: protein-complex assay
In short: (§1)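 Residual activity of each kinase with compound at 1 µM, measured in a contracted radioisotope-based kinase profiling assay and expressed as % kinase activity remaining.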

[2] = target: CDK17/Cyclin-Y (Homo sapiens) (UniProt Q00537+Q8ND76); assay: Inhibition of CDK17/Cyclin Y (unknown origin) at 1 uM; assay type: protein-complex assay; in short: as §1
[3] = target: Cyclin-Y/Cyclin-dependent kinase 16 (Homo sapiens) (UniProt Q00536+Q8ND76); assay: Inhibition of CDK16/Cyclin Y (unknown origin) at 1 uM; assay type: protein-complex assay; in short: as §1
[4] = target: Cyclin-dependent kinase 14/Cyclin-Y (Homo sapiens) (UniProt O94921+Q8ND76); assay: Inhibition of CDK14/Cyclin Y (unknown origin) at 1 uM; assay type: protein-complex assay; in short: as §1
[5] = target: CDK9/cyclin T1 (Homo sapiens) (UniProt O60563+P50750); assay: Inhibition of CDK9/Cyclin T1 (unknown origin) at 1 uM relative to control; assay type: protein-complex assay; in short: as §1
[6] = target: CDK7/Cyclin H/MNAT1 (Homo sapiens) (UniProt P51946+P50613+P51948); assay: Inhibition of CDK7/cyclin H/MNAT1 (unknown origin) at 1 uM; assay type: protein-complex assay; in short: as §1
[7] = target: CDK6/cyclin D3 (Homo sapiens) (UniProt P30281+Q00534); assay: Inhibition of CDK6/cyclin-D3 (unknown origin) at 1 uM; assay type: protein-complex assay; in short: as §1
[8] = target: T1, Cyclin-dependent kinase 5/CDK5 activator 1 (Homo sapiens) (UniProt Q00535+Q15078); assay: Inhibition of CDK5/p35 (unknown origin) at 1 uM; assay type: protein-complex assay; in short: as §1
[9] = target: T1, Cyclin-dependent kinase 5/CDK5 activator 1 (Homo sapiens); assay: Inhibition of CDK5/p25 (unknown origin) at 1 uM; assay type: protein-complex assay; in short: as §1
[10] = target: Cyclin-dependent kinase 4/cyclin D1 (Homo sapiens) (UniProt P11802+P24385); assay: Inhibition of CDK4/cyclin-D1 (unknown origin) at 1 uM; assay type: protein-complex assay; in short: as §1
[11] = target: CDK3/Cyclin E (Homo sapiens) (UniProt P24864+Q00526); assay: Inhibition of CDK3/cyclin-E (unknown origin) at 1 uM; assay type: protein-complex assay; in short: as §1
[12] = target: CDK2/Cyclin A2 (Homo sapiens) (UniProt P24941+P20248); assay: Inhibition of CDK2/cyclin-A (unknown origin) at 1 uM; assay type: protein-complex assay; in short: as §1
[13] = target: Cyclin-dependent kinase 1/cyclin B1 (Homo sapiens) (UniProt P06493+P14635); assay: Inhibition of CDK1/cyclin-B (unknown origin) at 1 uM relative to control; assay type: protein-complex assay; in short: as §1
[14] = system: Glycogen synthase kinase-3 alpha (Homo sapiens), P49840 [UNDEFINED MUTATION]; assay: Inhibition of human GSKalpha S449A mutant (2 to 3nd residues) at 1 uM using YRRAAVPPSPSLSRHSSPHQS(p) EDEEE as substrate incubated for 40 mins in presence of [gamma-33P]-ATP by scintillation counting method relative to control
In short: (§2)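 Single-point screen of residual kinase activity (%) at 1 µM compound. Run as a contract radiometric [γ-33P]-ATP kinase assay, either the KinaseProfiler service or the HotSpot assay. ATP was set at the experimentally determined Km(ATP) of each kinase.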

[15] = system: Glycogen synthase kinase-3 beta (Homo sapiens), P49841 [UNDEFINED MUTATION]; assay: Inhibition of human GSKbeta H350L mutant (2 to 3nd residues) at 1 uM using YRRAAVPPSPSLSRHSSPHQS(p) EDEEE as substrate incubated for 40 mins in presence of [gamma-33P]-ATP by scintillation counting method relative to control; in short: as §2
[16] = target: T2, Protein kinase C theta type (Homo sapiens, UniProt Q04759); assay: Inhibition of human full length PKCtheta at 1 uM using histone H1 as substrate incubated for 40 mins in presence of [gamma-33P]-ATP by scintillation counting method relative to control; in short: as §2
Target sequence in this assay (Q04759 whole entry, looked up): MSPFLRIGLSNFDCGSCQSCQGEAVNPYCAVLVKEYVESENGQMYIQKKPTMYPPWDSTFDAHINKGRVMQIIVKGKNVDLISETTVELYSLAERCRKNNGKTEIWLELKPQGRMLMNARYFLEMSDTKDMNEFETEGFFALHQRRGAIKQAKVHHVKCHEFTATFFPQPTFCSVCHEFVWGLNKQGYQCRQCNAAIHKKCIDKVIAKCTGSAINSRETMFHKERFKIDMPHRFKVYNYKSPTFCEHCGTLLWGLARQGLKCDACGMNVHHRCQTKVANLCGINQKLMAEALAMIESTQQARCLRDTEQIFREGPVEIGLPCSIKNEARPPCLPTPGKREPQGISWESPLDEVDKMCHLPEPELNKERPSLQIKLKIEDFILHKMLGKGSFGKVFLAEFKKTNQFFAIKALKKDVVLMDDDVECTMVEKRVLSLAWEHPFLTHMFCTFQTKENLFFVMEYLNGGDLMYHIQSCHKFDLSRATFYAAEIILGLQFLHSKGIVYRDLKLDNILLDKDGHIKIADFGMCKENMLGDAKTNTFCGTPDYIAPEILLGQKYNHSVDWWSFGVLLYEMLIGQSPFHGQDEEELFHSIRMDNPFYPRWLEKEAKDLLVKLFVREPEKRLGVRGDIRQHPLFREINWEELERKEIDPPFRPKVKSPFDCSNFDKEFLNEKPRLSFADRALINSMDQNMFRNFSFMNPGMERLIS

[17] = target: Glycogen synthase kinase-3 alpha (Homo sapiens, UniProt P49840); assay: Inhibition of human GSKalpha S449A mutant (2 to 3nd residues) using YRRAAVPPSPSLSRHSSPHQS(p) EDEEE as substrate incubated for 40 mins in presence of [gamma-33P]-ATP by scintillation counting method
In short: (§3)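 Outsourced radioisotope (HotSpot) kinase assay run by a contract lab, with ATP at the kinase's Km(ATP). The IC50 was converted to an apparent Ki by the Cheng-Prusoff equation, Ki = IC50/(1+[ATP]/Km(ATP)), using the experimentally determined Km(ATP).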

[18] = target: Glycogen synthase kinase-3 beta (Homo sapiens, UniProt P49841); assay: Inhibition of human GSKbeta H350L mutant (2 to 3nd residues) using YRRAAVPPSPSLSRHSSPHQS(p) EDEEE as substrate incubated for 40 mins in presence of [gamma-33P]-ATP by scintillation counting method; in short: as §3
[19] = target: T2, Protein kinase C theta type; assay: Inhibition of human full length PKCtheta using histone H1 as substrate incubated for 40 mins in presence of [gamma-33P]-ATP by scintillation counting method
In short: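 IC50 measured in a contracted radiometric kinase assay with ATP at the experimentally determined Km(ATP) of each kinase. Apparent Ki was derived by Cheng-Prusoff: Ki = IC50/(1+[ATP]/Km(ATP)).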
Target sequence in this assay (Q04759 whole entry): as the sequence (Q04759 whole entry, looked up) above

MOLM-13 = assay: Growth inhibition human MOLM-13 cells after 72 hrs by resazurin or MTT assay; assay type: functional
In short: (§4)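 Tumour cell lines kept in RPMI-1640, DMEM or MEM with 10% FBS at 37 °C, 5% CO2, mycoplasma-free. Exposure lasted 72 h. Viability was read by MTT for adherent solid-tumour lines and by resazurin for suspension leukaemia lines. GI50 came from nonlinear regression, given as mean ± standard deviation of at least two replicates unless stated otherwise.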

U-937 = assay: Growth inhibition human U-937 cells after 72 hrs by resazurin or MTT assay; assay type: functional; in short: as §4
COLO 205 = assay: Growth inhibition human COLO 205 cells after 72 hrs by resazurin or MTT assay; assay type: functional; in short: as §4
HCT-116 = assay: Growth inhibition human HCT-116 cells after 72 hrs by resazurin or MTT assay; assay type: functional; in short: as §4
HT-29 = assay: Growth inhibition human HT-29 cells after 72 hrs by resazurin or MTT assay; assay type: functional; in short: as §4
PANC-1 = assay: Growth inhibition human PANC-1 cells after 72 hrs by resazurin or MTT assay; assay type: functional; in short: as §4
A2780 = assay: Growth inhibition human A2780 cells after 72 hrs by resazurin or MTT assay; assay type: functional; in short: as §4
MCF7 = assay: Growth inhibition human MCF7 cells after 72 hrs by resazurin or MTT assay; assay type: functional; in short: as §4
MDA-MB-231 = assay: Growth inhibition human MDA-MB-231 cells after 72 hrs by resazurin or MTT assay; assay type: functional; in short: as §4
MDA-MB-453 = assay: Growth inhibition human MDA-MB-453 cells after 72 hrs by resazurin or MTT assay; assay type: functional; in short: as §4
[20] = Growth inhibition human WI38 cells after 72 hrs by resazurin or MTT assay; assay type: cell-based; conditions: WI-38 cells
[21] = Inhibition of CYP4501A in human liver microsomes using ethoxyresorufin O-deethylation as substrate by LC-MS/MS analysis
T47D = assay: Growth inhibition human T47D cells after 72 hrs by resazurin or MTT assay; assay type: functional; in short: as §4

Sequence of CDK8/Cyclin C (P49336 whole entry): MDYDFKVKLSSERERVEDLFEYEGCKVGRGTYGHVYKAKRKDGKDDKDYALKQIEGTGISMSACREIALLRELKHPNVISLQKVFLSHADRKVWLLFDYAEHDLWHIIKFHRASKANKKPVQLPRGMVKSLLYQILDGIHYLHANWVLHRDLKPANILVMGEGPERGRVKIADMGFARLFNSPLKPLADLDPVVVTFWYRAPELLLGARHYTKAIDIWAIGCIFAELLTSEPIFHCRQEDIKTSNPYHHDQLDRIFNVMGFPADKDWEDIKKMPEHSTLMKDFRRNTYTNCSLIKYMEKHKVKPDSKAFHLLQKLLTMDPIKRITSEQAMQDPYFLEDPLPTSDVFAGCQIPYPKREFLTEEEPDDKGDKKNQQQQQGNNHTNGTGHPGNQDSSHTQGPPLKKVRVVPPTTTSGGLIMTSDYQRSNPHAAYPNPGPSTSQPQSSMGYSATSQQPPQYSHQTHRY
Sequence of CDK8/Cyclin C (P24863 whole entry, further chain): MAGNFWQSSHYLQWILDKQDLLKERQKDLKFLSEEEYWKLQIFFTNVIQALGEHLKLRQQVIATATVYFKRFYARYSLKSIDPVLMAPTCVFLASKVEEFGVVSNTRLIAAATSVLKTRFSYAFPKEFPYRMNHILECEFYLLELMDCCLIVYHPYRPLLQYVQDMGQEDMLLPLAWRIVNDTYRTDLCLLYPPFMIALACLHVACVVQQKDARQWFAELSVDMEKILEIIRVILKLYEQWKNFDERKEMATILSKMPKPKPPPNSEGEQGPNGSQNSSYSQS
T1 sequence (Q00535 whole entry): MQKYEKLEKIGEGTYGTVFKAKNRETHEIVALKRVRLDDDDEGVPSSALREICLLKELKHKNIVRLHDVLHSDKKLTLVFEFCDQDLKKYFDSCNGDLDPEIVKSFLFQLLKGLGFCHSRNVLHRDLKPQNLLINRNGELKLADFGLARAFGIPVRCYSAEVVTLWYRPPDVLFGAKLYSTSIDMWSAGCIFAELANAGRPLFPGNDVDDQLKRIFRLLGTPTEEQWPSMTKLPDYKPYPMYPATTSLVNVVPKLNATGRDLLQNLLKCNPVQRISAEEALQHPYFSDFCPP
T1 sequence (Q15078 99-307 partner limits assumed): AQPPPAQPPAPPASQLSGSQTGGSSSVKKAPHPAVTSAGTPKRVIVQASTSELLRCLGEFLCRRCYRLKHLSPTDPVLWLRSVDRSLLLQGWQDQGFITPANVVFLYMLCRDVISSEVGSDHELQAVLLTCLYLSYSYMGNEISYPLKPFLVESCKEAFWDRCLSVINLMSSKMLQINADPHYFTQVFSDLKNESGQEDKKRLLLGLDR
Sequence of CDK17/Cyclin-Y (Homo sapiens) (Q00537 whole entry): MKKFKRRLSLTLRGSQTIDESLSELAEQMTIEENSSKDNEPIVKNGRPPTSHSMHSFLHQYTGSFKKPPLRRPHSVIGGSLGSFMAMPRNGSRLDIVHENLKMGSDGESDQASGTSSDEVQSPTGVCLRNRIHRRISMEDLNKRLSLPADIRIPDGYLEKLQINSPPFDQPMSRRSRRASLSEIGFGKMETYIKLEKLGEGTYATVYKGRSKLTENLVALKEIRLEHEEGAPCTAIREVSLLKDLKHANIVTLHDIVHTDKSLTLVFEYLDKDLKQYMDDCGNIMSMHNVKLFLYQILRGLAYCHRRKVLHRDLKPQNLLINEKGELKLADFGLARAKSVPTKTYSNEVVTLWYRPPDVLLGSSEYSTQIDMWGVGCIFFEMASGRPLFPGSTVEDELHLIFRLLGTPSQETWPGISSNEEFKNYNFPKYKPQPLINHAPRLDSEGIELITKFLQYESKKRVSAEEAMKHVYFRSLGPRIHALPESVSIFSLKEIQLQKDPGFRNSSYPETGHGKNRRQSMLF
Sequence of CDK17/Cyclin-Y (Homo sapiens) (Q8ND76 2-341 partner limits assumed): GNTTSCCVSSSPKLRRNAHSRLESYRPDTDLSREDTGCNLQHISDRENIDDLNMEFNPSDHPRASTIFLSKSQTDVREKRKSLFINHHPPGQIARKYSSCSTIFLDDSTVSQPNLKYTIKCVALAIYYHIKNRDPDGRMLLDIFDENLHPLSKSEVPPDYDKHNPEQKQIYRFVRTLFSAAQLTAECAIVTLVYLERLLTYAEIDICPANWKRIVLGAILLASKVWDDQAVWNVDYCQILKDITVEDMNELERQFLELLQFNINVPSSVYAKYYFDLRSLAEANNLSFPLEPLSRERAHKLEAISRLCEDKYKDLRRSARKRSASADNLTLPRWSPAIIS
Sequence of CDK3/Cyclin E (Homo sapiens) (P24864 whole entry, looked up): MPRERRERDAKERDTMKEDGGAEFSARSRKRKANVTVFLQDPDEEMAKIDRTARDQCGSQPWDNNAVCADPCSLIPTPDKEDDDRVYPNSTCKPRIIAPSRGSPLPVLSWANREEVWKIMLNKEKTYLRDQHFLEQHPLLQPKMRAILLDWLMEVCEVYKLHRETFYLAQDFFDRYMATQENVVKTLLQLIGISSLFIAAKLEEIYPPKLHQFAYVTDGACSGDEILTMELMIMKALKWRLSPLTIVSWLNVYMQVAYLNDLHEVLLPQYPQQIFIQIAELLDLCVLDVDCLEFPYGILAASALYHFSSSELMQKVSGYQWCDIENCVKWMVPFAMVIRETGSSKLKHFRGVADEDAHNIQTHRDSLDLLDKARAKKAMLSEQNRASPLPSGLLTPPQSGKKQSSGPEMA
Sequence of CDK3/Cyclin E (Homo sapiens) (Q00526 whole entry, looked up): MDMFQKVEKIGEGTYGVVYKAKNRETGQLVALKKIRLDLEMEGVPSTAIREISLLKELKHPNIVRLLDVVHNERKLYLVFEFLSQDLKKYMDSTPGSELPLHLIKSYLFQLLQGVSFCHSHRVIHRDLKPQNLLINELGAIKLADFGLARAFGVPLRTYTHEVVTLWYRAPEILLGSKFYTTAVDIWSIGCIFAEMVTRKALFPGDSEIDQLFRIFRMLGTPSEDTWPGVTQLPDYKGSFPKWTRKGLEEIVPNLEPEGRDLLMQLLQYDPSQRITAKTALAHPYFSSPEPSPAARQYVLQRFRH
Sequence of Glycogen synthase kinase-3 beta (Homo sapiens), P49841 [UNDEFINED MUTATION] (P49841 whole entry, looked up, stated change not applied): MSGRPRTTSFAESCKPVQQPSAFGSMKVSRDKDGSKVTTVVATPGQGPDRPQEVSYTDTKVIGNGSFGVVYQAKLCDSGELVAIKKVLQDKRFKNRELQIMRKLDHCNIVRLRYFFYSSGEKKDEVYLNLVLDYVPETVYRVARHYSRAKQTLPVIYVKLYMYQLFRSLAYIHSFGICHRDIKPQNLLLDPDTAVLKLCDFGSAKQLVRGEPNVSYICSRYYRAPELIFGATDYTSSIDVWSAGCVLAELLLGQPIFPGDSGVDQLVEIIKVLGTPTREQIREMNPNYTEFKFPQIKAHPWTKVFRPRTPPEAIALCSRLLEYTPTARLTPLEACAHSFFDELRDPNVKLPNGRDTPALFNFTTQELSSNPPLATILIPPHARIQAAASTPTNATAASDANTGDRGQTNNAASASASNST
Sequence of Glycogen synthase kinase-3 beta (P49841 whole entry): as the sequence (P49841 whole entry, looked up, stated change not applied) above
Sequence of Cyclin-dependent kinase 1/cyclin B1 (Homo sapiens) (P06493 whole entry, looked up): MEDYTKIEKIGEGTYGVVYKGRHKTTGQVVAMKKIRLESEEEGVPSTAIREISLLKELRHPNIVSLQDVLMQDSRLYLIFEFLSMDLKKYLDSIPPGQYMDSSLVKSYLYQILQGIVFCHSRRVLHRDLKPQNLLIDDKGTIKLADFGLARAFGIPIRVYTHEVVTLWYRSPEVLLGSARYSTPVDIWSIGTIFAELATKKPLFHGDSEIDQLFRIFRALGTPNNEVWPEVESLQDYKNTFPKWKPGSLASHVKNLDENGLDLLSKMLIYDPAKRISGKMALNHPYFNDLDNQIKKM
Sequence of Cyclin-dependent kinase 1/cyclin B1 (Homo sapiens) (P14635 whole entry, looked up): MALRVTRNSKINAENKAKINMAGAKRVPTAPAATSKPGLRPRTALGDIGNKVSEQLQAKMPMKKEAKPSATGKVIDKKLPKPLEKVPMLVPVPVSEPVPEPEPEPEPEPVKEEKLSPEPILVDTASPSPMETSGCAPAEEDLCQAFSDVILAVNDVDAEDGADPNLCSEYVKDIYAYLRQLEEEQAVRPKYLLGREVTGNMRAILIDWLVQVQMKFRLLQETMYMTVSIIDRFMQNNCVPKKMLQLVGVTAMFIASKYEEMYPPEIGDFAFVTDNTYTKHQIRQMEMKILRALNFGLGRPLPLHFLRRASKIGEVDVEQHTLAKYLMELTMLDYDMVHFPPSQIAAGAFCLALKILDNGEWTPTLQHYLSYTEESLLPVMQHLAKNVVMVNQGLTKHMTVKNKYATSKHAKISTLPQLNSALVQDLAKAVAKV

O=C1NCCC12CCN(c1c(Cl)cncc1-c1cccc3ccccc13)CC2
Ki (CDK8/Cyclin C): 16 nM
GI50 (MV4-11): 0.82 µM

O=C1NCCC12CCN(c1c(Cl)cncc1-c1cc3ccccc3s1)CC2
Ki (CDK8/Cyclin C): 14 nM
GI50 (MV4-11): 0.58 µM
inhibition [1]: inactive
inhibition [2]: inactive
inhibition [3]: inactive
inhibition [4]: inactive
inhibition [5]: inactive
inhibition [6]: inactive
inhibition [7]: inactive
inhibition [8]: inactive
inhibition [9]: inactive
inhibition [10]: inactive
inhibition [11]: inactive
inhibition [12]: inactive
inhibition [13]: inactive
inhibition [14]: > 50%
inhibition [15]: > 50%
inhibition [16]: > 50%
Ki [17]: 43 nM
Ki [18]: 18 nM
Ki [19]: 134 nM
GI50 (MOLM-13): 5.81 µM
GI50 (U-937): 2690 nM
GI50 (COLO 205): > 50 µM
GI50 (HCT-116): 42.7 µM
GI50 (HT-29): 29.3 µM
GI50 (PANC-1): > 50 µM
GI50 (A2780): 17.6 µM
GI50 (MCF7): > 50 µM
GI50 (MDA-MB-231): 34.2 µM
GI50 (MDA-MB-453): 17.4 µM
GI50 at 72 h [20]: 35 µM
IC50 [21]: 16.6 µM
GI50 (T47D): 17.9 µM

O=C1NCCC12CCN(c1c(Cl)cncc1-c1c[nH]c3ccccc13)CC2
Ki (CDK8/Cyclin C): 56 nM
GI50 (MV4-11): 8.77 µM

O=C1NCCC12CCN(c1c(Cl)cncc1-c1cccc3cnccc13)CC2
Ki (CDK8/Cyclin C): 52 nM
GI50 (MV4-11): 62.3 µM

Cn1cc(-c2ccc(-c3cncc(Cl)c3-n3ccc(C(=O)O)c3)cc2)cn1
Ki (CDK8/Cyclin C): 4190 nM
GI50 (MV4-11): 87.1 µM

O=C1NCCC12CCN(c1c(Cl)cncc1-c1cn(Cc3ccccc3)c3ncccc13)CC2
Ki (CDK8/Cyclin C): 58 nM
GI50 (MV4-11): 30.6 µM

Cn1ncc2cc(Nc3cncc(Cl)c3N3CCC4(CCNC4=O)CC3)ccc21
Ki (CDK8/Cyclin C): 670 nM
GI50 (MV4-11): 1.71 µM

O=C1NCCC12CCN(c1c(Cl)cncc1-c1cncc3ccccc13)CC2
Ki (CDK8/Cyclin C): 66 nM
GI50 (MV4-11): 7.55 µM

Cn1cc2c(-c3cncc(Cl)c3N3CCC4(CCNC4=O)CC3)cccc2n1
Ki (CDK8/Cyclin C): 52 nM
GI50 (MV4-11): 5.26 µM

CNC(=O)c1ccn(-c2c(Cl)cncc2-c2ccc(-c3cnn(C)c3)cc2)c1
Ki (CDK8/Cyclin C): 2030 nM
GI50 (MV4-11): 35 µM

Cn1cc(-c2ccc(-c3cncc(Cl)c3-n3ccc(C(N)=O)c3)cc2)cn1
Ki (CDK8/Cyclin C): 1090 nM
GI50 (MV4-11): 9.58 µM

O=C1NCCC12CCN(c1c(Cl)cncc1-c1cnn(-c3ccccc3)c1)CC2
Ki (CDK8/Cyclin C): 42 nM
GI50 (MV4-11): 0.84 µM

O=C1NCCC12CCN(c1c(Cl)cncc1-c1csc3ccccc13)CC2
Ki (CDK8/Cyclin C): 21 nM
GI50 (MV4-11): 0.35 µM

O=C1NCCC12CCN(c1c(Cl)cncc1-c1cn(S(=O)(=O)c3ccccc3)c3ccccc13)CC2
Ki (CDK8/Cyclin C): 645 nM
GI50 (MV4-11): 28.4 µM

O=C1NCCC12CCN(c1c(Cl)cncc1-c1cccc3[nH]ccc13)CC2
Ki (CDK8/Cyclin C): 19 nM
GI50 (MV4-11): 1.91 µM
